# MPTP inh = blocks calcium-induced mitochondrial swelling; isolated mouse mitochondria, Ca2+ swelling absorbance, 30 min; inhibition, % at 10 µM; 360,000 tested, 1.4% active;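 active = inhibition of 50% or more, scaled per plate between neutral and stimulator controls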;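 note: 0% = DMSO wells given calcium and 100% = 1 mM EGTA wells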
# MT1-MMP act inh = inhibitors of human MT1-MMP activation; P50281; HT1080 RFP-PRO-GFP cells, GFP/RFP ratio fluorescence, overnight; percent of plate control window, DMSO zero; GFP/RFP ratio change, % at 20 µM; 360,000 tested, 0.061% active;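 active = GFP/RFP ratio change of at least 30% with cell ATP level not reduced by more than half and red fluorescence within 50% of control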
#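 Read-out: GFP/RFP fluorescence ratio; Test system: RFP-PRO-GFP reporter HT1080 cells; Compound dosing: single-point 20 µM compound, 1% DMSO; Times: overnight compound exposure at 37 °C.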
# SKN-1 block = C. elegans SKN-1 inhibition. C. elegans VP596 Pgst-4::GFP/RFP ratio, acrylamide-induced, 24 h. inhibition, % at 21.8 µM. 360,000 tested, 0.49% active. AID 624304;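 active = interference check ratio from 0.5 to 1.5 plus GFP to RFP signal ratio inhibition reaching or exceeding a fixed threshold, cut at about 30% in these data, passing the limit was not always enough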
# GRIN3A LBD mod = modulates the human NR3A ligand-binding domain | NR3A LBD differential scanning fluorimetry, Tm shift; 0% = protein alone, 100% = glycine-bound protein | 340,000 tested, 2.5% active | Tm shift relative to glycine control, % at 25 µM | AID 1259313;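 active = melting temperature shift of at least 10% of the positive control shift, at one fixed dose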
# ADAM10 inh = ADAM10 inhibition, QFRET primary screen. O14672. recombinant ADAM10, EDANS/DABCYL FRET peptide cleavage, 3 h. inhibition, % at 7 µM. 370,000 tested, 0.62% active. AID 720582;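 active = inhibition above a per-campaign cutoff equal to the mean of compounds falling between control-based bounds plus 3 SD, cut at about 20% in these data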;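 note: 0% = DMSO wells while the 100% control is not disclosed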
# ADAM17 inh = inhibitors of human ADAM17; recombinant ADAM17, EDANS/DABCYL FRET peptide cleavage; inhibition, % at 6.95 µM; 370,000 tested, 0.83% active;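 active = inhibition above the mean of compounds lying between control limits plus 3 SD, set per campaign, cut at about 8.5% in these data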;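 note: 0% = DMSO-only wells as the low control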
# Active calls of the source: *; . = no result given. A selection: hits, their analogues and other compounds. The true share with any hit is near 4.7%.
SMILES,MPTP inh,MT1-MMP act inh,SKN-1 block,GRIN3A LBD mod,ADAM10 inh,ADAM17 inh
Cc1cccc(C(=O)O/N=C(\N)c2ccc(Cl)cc2)c1,0,2,-10,11*,-4,1
CCn1c2ccc(F)cc2c2nc3ccccc3nc21,1,-1,40*,4,-17,-8
N#CCCN(Cc1cccnc1)S(=O)(=O)c1ccc2ccccc2c1,0,0,-14,3,-13,-1
COc1ccc(OCc2n(CC(=O)OC3CC(C)CCC3C(C)C)c3ccccc3[n+]2C)cc1 (centres undefined),34,-2,-18,-5,7,1
O=C(NCCNC(=O)c1ccccn1)c1ccccc1,-2,2,12,-2,-3,-3
Cc1ccc(C)c(SCC(=O)Nc2oc(C)c3c(C)n[nH]c(=O)c23)c1,-1,5,-11,1,-11,5
Oc1cnn(-c2ccccc2)c1,-2,1,19,15*,-2,1
N#CCCn1cc(C(=O)Nc2ccc([N+](=O)[O-])cc2)c(-c2cc3ccccc3o2)n1,2,2,-1,14*,2,4
CN1CCC(N(C)C(=O)c2cc(S(=O)(=O)N3CCOCC3)ccc2Cl)CC1,0,0,-5,0,3,1
Cc1c(N(C)C(=O)C23CC4CC(CC(C4)C2)C3)c(=O)n(-c2ccccc2)n1C,6,2,21,11*,3,-2
Cc1c(NC(=O)CSc2ccc3c(c2)OCCO3)c(=O)n(-c2ccccc2)n1C,1,0,44*,0,-8,-10
CCOC(=O)NC(NC(=S)Nc1ccccc1[N+](=O)[O-])C(Cl)(Cl)Cl (centres undefined),14,8,4,-6,6,-2
O=C(c1ccc(Cl)c(Cl)c1)N1CCC(=O)N(C(COCc2cccc(Cl)c2)Cc2ccccc2)CC1 (centres undefined),1,-7,-4,-14,29*,13*
CCCn1c(C(C)Nc2nc(-c3ccc(Cl)c([N+](=O)[O-])c3)cs2)nc2ccccc21 (centres undefined),1,-4,-6,6,11,0
COc1cc2nc(C3CC3)n(NC(=O)c3ccc(Cl)cc3)c(=O)c2cc1OC,19,0,37*,-3,2,-2
COc1ccc(NC(=O)c2cc(-c3ccccc3)nc3c2c(C)nn3-c2ccccc2)c(OC)c1,3,0,5,13*,8,2
COc1cccc(-c2nnc3n2N=C(c2cccc(Br)c2)CS3)c1,7,1,25,-2,3,-3
CCCCOC(=O)c1ccc(NC(=O)/C=C/c2cccs2)cc1,5,-5,37*,19*,14,8
c1ccc2c(c1)CCN(C1=Nc3cccc4cccc1c34)C2,2,38,49*,-1,-83,-31
CCN(CC)c1ccc(S(=O)(=O)Nc2cc(Cl)ccc2Cl)cc1NC(=S)NC(=O)C1CCCC1,21,-24,-10,14*,17,8
CCC1(C)Cc2c(C#N)c(N)sc(=S)c2CO1 (centres undefined),2,-17,46*,3,-60,-10
CC(C)[C@@H](CO)N(C)S(=O)(=O)c1ccccc1Br,0,3,13,11*,8,1
CCCCCOC(=O)c1ccc(NC(=O)c2ccco2)cc1,1,-1,71*,-6,10,1
Cc1csc(Sc2nc3c(c(=O)[nH]c(=O)n3C)n2Cc2ccccc2Cl)n1,1,-3,-30,1,0,0
Cc1nc(N)sc1-c1csc(Nc2cccc(O)c2)n1,-2,-8,13,0,14,-2
SMILES,MPTP inh,MT1-MMP act inh,SKN-1 block,GRIN3A LBD mod,ADAM10 inh,ADAM17 inh
C=CCn1c(SCc2ccc(F)cc2)nnc1-c1sc2nc(C)cc(C)c2c1N,4,-6,-11,1,-32,-12
CC(=O)Nc1ccc(S(=O)(=O)Nc2nc3ccccc3nc2Nc2ccc(O)cc2)cc1,1,3,3,17*,-5,-4
Cc1[nH]n(-c2ccccc2)c(=O)c1C=Nc1ccc2[nH]c(=O)[nH]c2c1,-1,-1,-9,33*,-1,0
COc1ccc(CNC(=O)CN(C)Cc2ccc(C(C)(C)C)cc2)cc1,0,-2,15,-2,0,2
CC1(C(=O)Nc2cnc3ccccc3c2)CCN1C(=O)c1ccccc1CCc1ccccc1 (centres undefined),0,-3,39*,.,6,4
Cc1ccc2nc(NC(=O)c3ccc(NS(=O)(=O)c4cccs4)cc3)sc2c1,0,5,-10,33*,-15,-5

# Assay outcomes (PubChem)
